Data: PubChem BioAssay AID602212 (Southern Research Specialized Biocontainment Screening …, 2012)
Activity calls are given as the source filed them.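 How the source made its calls: active means inhibition of 30% or more at any tested concentration; inactive means the rest.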

The molecules below were run on M18 aspartyl aminopeptidase (Plasmodium falciparum 3D7) (assay: inhibition of malaria M18 aspartyl aminopeptidase – biochemical, QFRET fluorogenic substrate, set 2, counter-screen for PfM1 aminopeptidase inhibitor project, dose response (AID 602212)). Settings: recombinant PfM18AAP, H-Glu-NHMec fluorogenic cleavage; series mostly up to 100 µM.
Outline: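 Test system – recombinant Plasmodium falciparum M18 aspartyl aminopeptidase, purified enzyme · Amount – 5 µg/mL PfM18AAP · Replication – each concentration tested in triplicate · Detection – released NHMec fluorescence, excitation 370 nm, emission 460 nm · Buffer or medium – Cobalt-containing Tris buffer, pH 7.5 · Reagent – 0.1 mM H-Glu-NHMec substrate · Schedule – Enzyme–substrate reaction with compound, 90 min, room temperature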

| SMILES | outcome |
| --- | --- |
| CC[C@H](C)[C@H](NS(=O)(=O)c1ccc(Br)s1)C(=O)NCc1ccc(Cl)cc1 | inactive |
| O=C(NCc1ccc(Cl)cc1)C1CCN(S(=O)(=O)c2ccc(Br)s2)CC1 | inactive |
| O=C(NCc1ccc(F)cc1)C1CCN(S(=O)(=O)c2ccc(Br)s2)CC1 | inactive |
| CC[C@H](C)[C@H](NS(=O)(=O)c1ccc(Br)s1)C(=O)NCc1ccc2c(c1)OCO2 | inactive |
| CC[C@H](C)[C@H](NC(=O)c1ccc(C(C)(C)C)cc1)C(=O)NCc1ccc2c(c1)OCO2 | inactive |
| O=C(NCc1ccccc1)C1CCN(S(=O)(=O)c2ccc(Br)s2)CC1 | inactive |
| O=C(NCc1ccc2c(c1)OCO2)C1CCN(S(=O)(=O)c2ccc(Br)s2)CC1 | inactive |
| CC[C@H](C)[C@H](NC(=O)c1ccc(C(C)(C)C)cc1)C(=O)NCc1ccc(Cl)cc1 | inactive |
